Data as given in ChEMBL document CHEMBL1149143, “Synthesis, antimalarial activity, and molecular modeling of new pyrrolo[1,2-a]quinoxalines, bispyrrolo[1,2-a]quinoxalines, bispyrido[3,2-e]pyrrolo[1,2-a]pyrazines, and bispyrrolo[1,2-a]thieno[3,2-e]pyrazines” (J Med Chem, 2004).

Experiments:
[1] = system: Plasmodium falciparum; assay: In vitro antimalarial activity against Plasmodium falciparum K1; assay type: functional, organism-based
Outline: (§1)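 P. falciparum kept on human erythrocytes; CQ-sensitive Thai and CQ-resistant FcB1 and K1 strains. Drugs diluted serially in culture medium, added to asynchronous cultures (1% parasitemia, 1% hematocrit) for 24 h at 37 °C, then 0.5 μCi [³H]hypoxanthine per well for 24 h more. Uptake compared with drug-free controls; IC50 from concentration–response curve, mean ± SD of independent experiments. DMSO ≤0.1%.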

[2] = system: Plasmodium falciparum; assay: In vitro antimalarial activity against Plasmodium falciparum FcB1; assay type: functional, organism-based; outline: as §1
[3] = system: Plasmodium falciparum; assay: Resistance index as IC50 for Plasmodium falciparum K1 and Thai strains; assay type: functional
[4] = system: L6; assay: Selectivity IC50 index against Plasmodium falciparum K1 compared to L6 cells; assay type: functional
[5] = system: L6; assay: In vitro cytotoxicity against mammalian L6 cells was determined; assay type: functional, cell-based; conditions: Rattus norvegicus
Outline: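 L6 cells, 10⁴ per well, exposed to a range of inhibitor concentrations for up to 5 days. Proliferation read by XTT colorimetric assay; inhibition relative to DMSO-treated controls; IC50 reported.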

[6] = system: Plasmodium falciparum; assay: In vitro antimalarial activity against Thai strain of Plasmodium falciparum; assay type: functional, organism-based; outline: as §1
[7] = system: Plasmodium falciparum; assay: Resistance index as ratio of IC50 for Plasmodium falciparum FcB1 and Thai strains; assay type: functional
[8] = Food vacuolar accumulation ratio was determined; assay type: functional
Outline: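 Calculated, not measured: VAR from the compound's pKa values, assuming vacuolar pH 5.0 and external pH 7.4.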

[9] = Lipophilicity at pH 5; assay type: physicochemical; conditions: buffer, read-out: Log D5.0
Outline: (§2)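 Octanol/buffer shake partition: phosphate buffer pH 7.4 or acetate buffer pH 5.0, phases mutually presaturated; compound at 50–250 μg/mL in buffer. Aqueous phase shaken with octanol 30 min, centrifuged 3000 rpm 10 min. Aqueous peak areas before and after partitioning by reversed-phase C8 HPLC (acetonitrile–acetate pH 4, 80:20; 60 °C; UV 254 nm).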

[10] = Lipophilicity at pH 7.4; assay type: physicochemical; conditions: buffer, read-out: Log D7.4; outline: as §2

Compound | IC50 [1] | IC50 [2] | Ratio [3] | Ratio [4] | IC50 [5] | IC50 [6] | Ratio [7] | Ratio [8] | logD [9] | logD [10]
CCN(CC)CCCC(C)Nc1nc2cc(OC)ccc2n2cccc12 (stereo not given) | 1.78 µM | 2.47 µM | 2.1 | >11.2 | > 20 µM | 0.83 µM | 3 |  |  | 
CCN(CC)CCCC(C)Nc1nc2ccc(Cl)cc2n2cccc12 (stereo not given) | 3.06 µM | 4.79 µM | 1.6 | 5.6 | 17.3 µM | 1.94 µM | 2.5 |  |  | 
COc1ccc2nc(NCCCN(C)CCCNc3nc4ccc(OC)cc4n4cccc34)c3cccn3c2c1 | 0.2 µM | 0.32 µM | 1.7 | 19.2 | 3.79 µM | 0.12 µM | 2.7 | 42100 | 0.41 | 3.41
COc1ccc2c(c1)nc(NCCCN1CCN(CCCNc3nc4cc(OC)ccc4n4cccc34)CC1)c1cccn12 | 0.08 µM | 0.13 µM | 2.7 | 17.4 | 1.32 µM | 0.03 µM | 4.3 | 187000 | 2.15 | 3.72
COc1ccc2nc(NCCCN3CCN(CCCNc4nc5ccc(OC)nc5n5cccc45)CC3)c3cccn3c2n1 |  | 0.6 µM |  |  |  |  |  | 33000 | 3.97 | 4.73
COc1ccc2c(c1)nc(NCCCN(C)CCCNc1nc3cc(OC)ccc3n3cccc13)c1cccn12 | 0.05 µM | 0.11 µM | 1 | 106.3 | 5.74 µM | 0.05 µM | 2.2 | 105000 | 0.93 | 3.55
Clc1ccc2nc(NCCCNCCCNc3nc4ccc(Cl)cc4n4cccc34)c3cccn3c2c1 | 0.79 µM | 1.14 µM | 1.7 | 6.1 | 4.81 µM | 0.47 µM | 2.4 | 1600 | 3.16 | 5.06
c1ccc2c(c1)nc(NCCCN1CCN(CCCNc3nc4ccccc4n4cccc34)CC1)c1cccn12 | 0.37 µM | 0.29 µM | 4.6 | 13.6 | 5.04 µM | 0.08 µM | 3.6 | 409000 | 1.31 | 2.52
CN(CCCNc1nc2ccc(Cl)cc2n2cccc12)CCCNc1nc2ccc(Cl)cc2n2cccc12 | 0.7 µM | 1.01 µM | 1.8 | 7.1 | 4.95 µM | 0.4 µM | 2.5 | 1800 | 3.5 | 4.44
COc1ccc2c(c1)nc(NCCCNCCCNc1nc3cc(OC)ccc3n3cccc13)c1cccn12 | 0.11 µM | 0.19 µM | 2.7 | 26.6 | 2.98 µM | 0.04 µM | 4.7 | 104000 | 0.8 | 2.76
CCN(CC)CCCC(C)Nc1nc2ccccc2n2cccc12 (stereo not given) | 4.34 µM | 4.97 µM | 1.5 | >4.6 | > 20 µM | 2.95 µM | 1.7 |  |  | 
Clc1ccc2nc(NCCCN3CCN(CCCNc4nc5ccc(Cl)cc5n5cccc45)CC3)c3cccn3c2c1 | 0.48 µM | 0.64 µM | 1.7 | 8.2 | 4.01 µM | 0.28 µM | 2.3 | 2100 | 3.43 | 4.92
c1cc2c(NCCCN3CCN(CCCNc4nc5ccsc5n5cccc45)CC3)nc3ccsc3n2c1 |  | 0.93 µM |  |  |  |  |  |  |  | 
c1cnc2c(c1)nc(NCCCN1CCN(CCCNc3nc4cccnc4n4cccc34)CC1)c1cccn12 |  | 1.09 µM |  |  |  |  |  | 100 | 2.22 | 5.05
COc1ccc2nc(NCCCN3CCN(CCCNc4nc5ccc(OC)cc5n5cccc45)CC3)c3cccn3c2c1 | 0.08 µM | 0.13 µM | 2 | 52.7 | 4.06 µM | 0.04 µM | 3.2 | 72500 | 1.88 | 4.67
COc1ccc2nc(NCCCNCCCNc3nc4ccc(OC)cc4n4cccc34)c3cccn3c2c1 | 0.33 µM | 0.3 µM | 2.4 | 11 | 3.62 µM | 0.14 µM | 2.1 | 41700 | 0.93 | 2.58
COc1ccc2c(c1)nc(NCCCN1CCN(CCCNc3nc4cc(OC)ccc4n4c(Cl)ccc34)CC1)c1ccc(Cl)n12 | 0.33 µM | 0.72 µM | 1.32 | 9.3 | 3.07 µM | 0.25 µM | 2.9 | 900 | 4.17 | 5.74
CN(CCCNc1nc2ccccc2n2cccc12)CCCNc1nc2ccccc2n2cccc12 | 0.28 µM | 0.48 µM | 2.3 | 22.1 | 6.2 µM | 0.12 µM | 4 | 226000 | 1.56 | 4.12
